We go through six molecules from publication PMC4075987 (Biochemistry, 2014).

Assay [1] concerns the target T1, apo-FbpABp (Bordetella pertussis, UniProt Q7VXW9).
T1 sequence (Q7VXW9 31-349): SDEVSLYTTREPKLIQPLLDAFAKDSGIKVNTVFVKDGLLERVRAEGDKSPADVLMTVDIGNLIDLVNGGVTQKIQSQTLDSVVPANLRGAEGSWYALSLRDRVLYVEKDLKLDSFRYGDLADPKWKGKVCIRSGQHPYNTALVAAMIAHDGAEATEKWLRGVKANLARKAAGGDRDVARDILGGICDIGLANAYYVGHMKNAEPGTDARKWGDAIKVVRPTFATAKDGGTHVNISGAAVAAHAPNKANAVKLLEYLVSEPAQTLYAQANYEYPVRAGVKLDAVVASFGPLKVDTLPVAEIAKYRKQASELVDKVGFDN
The settings on record: pH 6.5, 50 mM MES, 100 mM NaCl; monitored 3 h.

Assay [2] addresses T1, apo-FbpABp. Type of assay: binding.
The target of assay [3] is T1, apo-FbpABp. Description: UV-vis spectral difference experiment between apo-DFB and apo-FbpABp. The settings on record: results not shown. Type of assay: binding.
A further assay relates to FbpABp. Type of assay: binding, Bordetella pertussis. The note with it: absence of a suitable synergistic anion. Summed up:
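Recombinant B. pertussis FbpA was made periplasmically in B. bronchiseptica ΔfbpA grown in iron-depleted Stainer–Scholte medium at 35 °C, then osmotic-shock extracted and DEAE-purified. Apo-protein took 50 equiv carbonate/oxalate (30 min) then 10 equiv Fe(ClO4)3 (overnight, 4 °C, filtered), or 10 equiv citrate/NTA then 2 equiv 1:1 Fe-anion. Iron was titrated to maximal CT band, dialysed, then competed against EDTA; pH 6.5 MES/NaCl.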

Where [4] appears, read: read-out: Kd (apparent Fe3+-siderophore/apo-FbpABp dissociation constant, eq 3), ferric siderophore complex, one-site model, 50 mM MES, 100 mM NaCl, pH 6.5, room temperature.

Entries after “also recorded” stand apart in the source; their conditions may differ. Read-outs that look alike come from different tables or passages of the source. Square brackets hold non-standard residues; d marks the D form. Peptide text beside a SMILES is read from it. Orn(N5-OH,N5-Ac) = CC(=O)N(O)CCC[C@H](N)C(=O)O

Take ferric-alcaligin [Fe2(ALC)3]: at apo-FbpABp [1], the “change of ferric siderophore CT band after addition of apo-FbpABp” value is given as “shift in λmax from 428 nm (CT band for Fe2ALC3) to 410 nm; also recorded: λmax shifted from 428 to 410 nm”. Moreover, the “Qmax (maximum % quenching)” value at apo-FbpABp [2] (ferric siderophore complex, emission 352 nm, excitation 297 nm, pH 6.5) was about 80%. Besides, the “blue shift of FbpABp emission band” value at apo-FbpABp [2] (on addition of ferric siderophore to apo-FbpABp) is on record as about 8 nm. The Kd at apo-FbpABp [2] (setting [4]) was 130 ± 40 nM.

For `CC(=O)N([O-])CCC[C@@H]1NC(=O)CNC(=O)CNC(=O)CNC(=O)[C@H](CCCN([O-])C(C)=O)NC(=O)[C@H](CCCN([O-])C(C)=O)NC1=O.[Fe+3]` [FC, ferrichrome] (cyclo(GGG[Orn(N5-OH,N5-Ac)][Orn(N5-OH,N5-Ac)][Orn(N5-OH,N5-Ac)])), at apo-FbpABp [2] (setting [4]), the Kd is about 1000 nM.

For `O=C(N[C@H]1COC(=O)[C@@H](NC(=O)c2cccc(O)c2O)COC(=O)[C@@H](NC(=O)c2cccc(O)c2O)COC1=O)c1cccc(O)c1O` [ENT, enterobactin], the Kd at apo-FbpABp [2] was about 1000 nM. In addition, on apo-FbpABp [2] (apo-siderophore, final protein:apo-siderophore 1:4 (ALC), 1:2 (ENT)), the “quenching of apo-protein fluorescence emission band by apo-siderophore” value was under 16%.

Regarding `CC(=O)N(O)CCCCCNC(=O)CCC(=O)N(O)CCCCCNC(=O)CCC(=O)N(O)CCCCCN` [DFB, desferrioxamine B], on apo-FbpABp [2], the Kd is about 1000 nM. Also, at apo-FbpABp [3], the “binding of apo-siderophore by apo-FbpABp” value is recorded as “not able to bind an apo-siderophore effectively”.

Consider `O=C1CCC(=O)N(O)CCC(O)CNC(=O)CCC(=O)N(O)CCC(O)CN1` (centres unmarked) [ALC, alcaligin], for which the Kd on apo-FbpABp [2] (setting [4]) was about 100 nM.

Turning to `[Fe+3]` [Fe^3+, Ferric iron], the “Fe3+ sequestration by FbpABp” value in the assay with FbpABp is on record as “No Fe^3+ sequestration was observed”.
